Laboratory results: ChEMBL document CHEMBL2424598, “Identification and optimization of pteridinone Toll-like receptor 7 (TLR7) agonists for the oral treatment of viral hepatitis” (J Med Chem, 2013)

Tests used:
[1] = Cmax in cynomolgus monkey at 0.1 mg/kg, iv; format: ADME, organism-based, Macaca fascicularis; set-up: dose 0.1 mg/kg, route intravenous; settings: in vivo
Procedure, shortened: (§1)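 Male cynomolgus monkeys, n = 3 per group, received a 30 min iv infusion or an oral dose. Compound was measured in serum (limit of quantitation 0.04 ng/mL), and Cmax is reported as the group mean.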

[2] = Oral bioavailability in cynomolgus monkey at 0.3 mg/kg; format: ADME, organism-based, Macaca fascicularis; settings: in vivo
Procedure, shortened: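 Healthy male cynomolgus monkeys, n = 3, received a 30 min iv infusion at 0.1 mg/kg or an oral dose at 0.3 mg/kg. The oral formulation was water at pH 3.1 (HCl). Plasma PK parameters (CL, Vss, F) are reported as mean ± SD.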

Toll-like receptor 8 = biological target: T1, Toll-like receptor 8 (Homo sapiens, UniProt Q9NR97); assay: Agonist activity at human TLR8 expressed in HEK293 cells by reporter based assay; format: cell-based
T1 sequence (Q9NR97 whole entry): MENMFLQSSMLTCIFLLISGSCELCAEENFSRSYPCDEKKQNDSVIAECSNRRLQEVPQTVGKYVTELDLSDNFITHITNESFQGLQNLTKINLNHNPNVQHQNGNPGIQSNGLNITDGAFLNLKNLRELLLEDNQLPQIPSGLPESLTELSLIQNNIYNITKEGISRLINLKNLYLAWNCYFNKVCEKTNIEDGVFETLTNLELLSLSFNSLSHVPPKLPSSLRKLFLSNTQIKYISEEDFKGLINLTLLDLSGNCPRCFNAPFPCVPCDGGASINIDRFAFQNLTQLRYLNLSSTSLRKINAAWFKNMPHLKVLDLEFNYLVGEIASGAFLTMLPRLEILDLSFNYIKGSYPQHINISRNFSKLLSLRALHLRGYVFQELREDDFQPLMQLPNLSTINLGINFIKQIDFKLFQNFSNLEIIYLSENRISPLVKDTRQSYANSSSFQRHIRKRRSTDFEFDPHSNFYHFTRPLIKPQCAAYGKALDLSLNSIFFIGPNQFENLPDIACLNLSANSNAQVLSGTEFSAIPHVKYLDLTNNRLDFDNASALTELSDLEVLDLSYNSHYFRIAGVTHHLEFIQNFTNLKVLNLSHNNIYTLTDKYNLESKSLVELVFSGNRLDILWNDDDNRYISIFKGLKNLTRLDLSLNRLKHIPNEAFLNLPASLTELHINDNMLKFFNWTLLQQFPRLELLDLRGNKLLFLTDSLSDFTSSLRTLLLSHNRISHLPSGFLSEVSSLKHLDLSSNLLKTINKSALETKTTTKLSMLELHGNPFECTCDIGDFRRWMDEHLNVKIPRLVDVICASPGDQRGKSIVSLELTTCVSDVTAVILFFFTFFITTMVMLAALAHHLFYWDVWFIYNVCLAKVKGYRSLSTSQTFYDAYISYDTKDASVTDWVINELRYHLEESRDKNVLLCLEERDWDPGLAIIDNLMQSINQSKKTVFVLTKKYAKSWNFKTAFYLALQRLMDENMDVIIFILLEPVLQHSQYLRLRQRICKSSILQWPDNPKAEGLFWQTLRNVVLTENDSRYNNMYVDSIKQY
Procedure, shortened: (§2)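 HEK293 reporter cell lines, each expressing a single human TLR, with compound titrated up to 100 μM. EC50 taken for TLR7 and TLR8 activation.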

[3] = Cmax in cynomolgus monkey at 1 mg/kg, po; format: ADME, organism-based, Macaca fascicularis; set-up: dose 1 mg/kg, route oral; settings: in vivo; procedure, shortened: as §1
Cynomolgus monkey [4] = assay: Agonist activity at […] in cynomolgus monkey assessed as increase of serum IFNalpha level at 2 mg/kg, po after 1 to 24 hrs by ELISA; format: functional, Macaca fascicularis
Procedure, shortened: (§3)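 Healthy male cynomolgus monkeys, n = 3 per group, dosed either by 30 min iv infusion or orally. Serum was sampled predose and at 1, 2, 4, 8, 12 and 24 h postdose. IFN-α was measured by species-specific ELISA (limit of detection 130 pg/mL) and reported as mean peak serum level ± SD.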

Toll-like receptor 7 = biological target: T2, Toll-like receptor 7 (Homo sapiens, UniProt Q9NYK1); assay: Agonist activity at human TLR7 expressed in HEK293 cells by reporter based assay; format: cell-based; procedure, shortened: as §2
T2 sequence (Q9NYK1 whole entry): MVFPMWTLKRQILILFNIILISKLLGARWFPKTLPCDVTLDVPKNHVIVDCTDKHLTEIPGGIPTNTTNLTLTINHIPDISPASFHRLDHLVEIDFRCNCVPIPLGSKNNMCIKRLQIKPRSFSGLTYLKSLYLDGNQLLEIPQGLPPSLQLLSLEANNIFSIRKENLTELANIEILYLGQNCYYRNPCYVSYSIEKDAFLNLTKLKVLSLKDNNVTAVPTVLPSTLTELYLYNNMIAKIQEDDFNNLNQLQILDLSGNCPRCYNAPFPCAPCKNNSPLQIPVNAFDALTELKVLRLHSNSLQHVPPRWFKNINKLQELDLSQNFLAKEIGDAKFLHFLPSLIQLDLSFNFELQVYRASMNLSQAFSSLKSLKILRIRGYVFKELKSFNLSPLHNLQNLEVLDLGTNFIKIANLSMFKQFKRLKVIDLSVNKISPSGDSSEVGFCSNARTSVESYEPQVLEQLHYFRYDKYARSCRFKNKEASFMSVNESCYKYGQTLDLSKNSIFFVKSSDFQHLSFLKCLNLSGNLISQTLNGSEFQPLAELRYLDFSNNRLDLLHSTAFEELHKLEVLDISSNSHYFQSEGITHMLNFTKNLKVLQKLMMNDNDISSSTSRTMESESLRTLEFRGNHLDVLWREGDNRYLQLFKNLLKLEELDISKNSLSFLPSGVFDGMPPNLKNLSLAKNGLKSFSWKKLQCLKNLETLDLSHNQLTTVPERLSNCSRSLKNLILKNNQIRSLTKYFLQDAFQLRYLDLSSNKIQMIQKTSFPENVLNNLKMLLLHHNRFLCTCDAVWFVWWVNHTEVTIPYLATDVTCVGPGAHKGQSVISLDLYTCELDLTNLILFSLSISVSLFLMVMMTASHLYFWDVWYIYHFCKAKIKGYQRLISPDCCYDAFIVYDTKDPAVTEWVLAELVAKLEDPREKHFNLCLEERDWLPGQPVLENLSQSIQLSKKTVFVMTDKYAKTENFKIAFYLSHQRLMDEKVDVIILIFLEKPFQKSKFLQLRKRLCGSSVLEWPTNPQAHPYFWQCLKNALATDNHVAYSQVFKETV

[5] = Cmax in cynomolgus monkey at 0.1 mg/kg, po; format: ADME, organism-based, Macaca fascicularis; set-up: dose 0.1 mg/kg, route oral; settings: in vivo; procedure, shortened: as §1
Homo sapiens = organism: Homo sapiens; assay: Selectivity ratio of MEC for TLR8-mediated TNFalpha production in human PBMC to MEC for TLR7-mediated IFNalpha production in human PBMC
Procedure, shortened: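 Cryopreserved human PBMCs came from leukapheresis of a single healthy donor selected as a consistent responder. Cells were incubated with compound for 24 h over an eight-point concentration range, and cytokine release was measured. MEC is the lowest concentration giving cytokine levels at least 3-fold above untreated cultures, determined per cytokine.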

Cynomolgus monkey [6] = assay: Agonist activity at […] in cynomolgus monkey assessed as increase of serum IFNalpha level at 1 mg/kg, po after 1 to 24 hrs by ELISA; format: functional, Macaca fascicularis; procedure, shortened: as §3
[7] = Half life in monkey liver microsomes; format: ADME, Macaca mulatta, Microsome; settings: rhesus monkey
Cynomolgus monkey [8] = assay: Agonist activity at […] in po dosed cynomolgus monkey assessed as increase of serum IFNalpha level after 1 to 24 hrs by ELISA; format: functional, organism-based; settings: Macaca fascicularis; procedure, shortened: as §3

## CCCCOc1nc(N)c2c(n1)N(Cc1cccc(CN3CCCC3)c1)CC(=O)N2 [VESATOLIMOD]
[1]
  Cmax: 128 ng/mL
[2]
  bioavailability: 1.1%
Toll-like receptor 8
  EC50: 9 µM
[3]
  Cmax: 20.7 ng/mL
Cynomolgus monkey [4]
  Activity: 119000 pg/mL
Toll-like receptor 7
  EC50: 0.29 µM
[5]
  Cmax: 1.6 ng/mL
Homo sapiens
  Ratio: 100
Cynomolgus monkey [6]
  Activity: 22367 pg/mL
[7]
  half-life: 5.9 min
Cynomolgus monkey [8]
  Activity: Dose-dependent effect
